ChEMBL document CHEMBL1140496, “Discovery of N-phenyl nicotinamides as potent inhibitors of Kdr” (Bioorg Med Chem Lett, 2007)

Tests used:
[1] = target: T1, Vascular endothelial growth factor receptor 2 (Homo sapiens, UniProt P35968); assay: Inhibition of phosphorylated-Kdr after 30 mins
HUVEC [2] = assay: Antiproliferative activity against VEGF-driven HUVEC; type: functional, cell-based; conditions: Homo sapiens
HUVEC [3] = assay: Antiproliferative activity against bFGF-driven HUVEC; type: functional, cell-based; conditions: Homo sapiens
[4] = target: T1, Vascular endothelial growth factor receptor 2; assay: Inhibition of unphosphorylated-Kdr after 30 mins
[5] = Bioavailability in rat at 100 mg/kg; type: ADME, organism-based; conditions: in vivo
A-431 = assay: Antitumor activity in A431 cells xenografted po dosed nude mouse assessed as delay in disease progression administered twice daily; type: functional, organism-based; conditions: Homo sapiens
In short: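 Nude mice bearing A431 human […] epidermoid carcinoma xenografts received oral doses twice daily at 37.5, 75 or 150 mg/kg, against vehicle. Tumor size (cubic mm) was followed from about day 5 to day 23, with percent body weight also tracked. Groups were compared by p-values.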

[6] = AUC in rat at 100 mg/kg; type: ADME, organism-based; design: dose 100 mg/kg; conditions: plasma
[7] = Clearance in rat at 100 mg/kg; type: ADME, organism-based; design: dose 100 mg/kg; conditions: in vivo

T1 sequence (P35968 whole entry): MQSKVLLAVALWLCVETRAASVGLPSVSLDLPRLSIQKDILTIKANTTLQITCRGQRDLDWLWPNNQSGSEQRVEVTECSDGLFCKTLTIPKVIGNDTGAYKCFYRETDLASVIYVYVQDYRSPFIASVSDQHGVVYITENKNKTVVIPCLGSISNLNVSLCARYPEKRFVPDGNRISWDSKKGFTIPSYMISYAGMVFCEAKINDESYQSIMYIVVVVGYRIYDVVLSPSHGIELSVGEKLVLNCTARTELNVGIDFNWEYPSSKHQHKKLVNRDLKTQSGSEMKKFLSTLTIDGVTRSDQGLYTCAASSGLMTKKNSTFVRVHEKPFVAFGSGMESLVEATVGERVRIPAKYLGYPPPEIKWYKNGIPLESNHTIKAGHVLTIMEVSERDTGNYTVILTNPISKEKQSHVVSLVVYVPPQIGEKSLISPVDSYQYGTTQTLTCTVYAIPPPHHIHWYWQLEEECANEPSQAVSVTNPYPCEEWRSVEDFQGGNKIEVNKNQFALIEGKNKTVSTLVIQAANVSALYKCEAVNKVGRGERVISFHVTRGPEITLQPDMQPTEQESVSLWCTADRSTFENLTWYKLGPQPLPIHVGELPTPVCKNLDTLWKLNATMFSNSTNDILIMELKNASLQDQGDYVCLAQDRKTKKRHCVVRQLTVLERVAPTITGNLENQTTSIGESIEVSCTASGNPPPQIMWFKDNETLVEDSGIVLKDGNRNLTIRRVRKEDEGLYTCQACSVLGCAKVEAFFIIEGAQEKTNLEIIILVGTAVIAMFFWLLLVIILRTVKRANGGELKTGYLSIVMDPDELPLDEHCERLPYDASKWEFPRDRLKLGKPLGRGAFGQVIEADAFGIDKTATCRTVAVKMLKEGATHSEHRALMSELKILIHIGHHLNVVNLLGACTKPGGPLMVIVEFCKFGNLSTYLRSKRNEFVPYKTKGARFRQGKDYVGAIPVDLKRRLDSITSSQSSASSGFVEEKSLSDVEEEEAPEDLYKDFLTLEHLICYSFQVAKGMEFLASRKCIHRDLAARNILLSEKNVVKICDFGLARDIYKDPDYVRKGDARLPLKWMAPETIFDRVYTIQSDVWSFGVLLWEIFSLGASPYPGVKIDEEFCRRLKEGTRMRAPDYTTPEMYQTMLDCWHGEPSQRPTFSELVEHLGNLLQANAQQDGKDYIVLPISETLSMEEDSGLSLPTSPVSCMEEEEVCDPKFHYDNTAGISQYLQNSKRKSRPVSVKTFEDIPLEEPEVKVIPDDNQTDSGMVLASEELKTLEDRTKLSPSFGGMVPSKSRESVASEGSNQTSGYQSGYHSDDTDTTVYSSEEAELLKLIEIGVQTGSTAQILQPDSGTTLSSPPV

| SMILES | Ki [1] | further results |
| --- | --- | --- |
| O=C(Nc1ccc(Oc2ccccc2)cc1)c1cccnc1Nc1ccc2cn[nH]c2c1 | 70 nM | – |
| O=C(Nc1ccc(Oc2ccccc2)cc1)c1cccnc1NCc1ccc(F)cc1 | 135 nM | – |
| CCOC(=O)c1coc(-c2cccc(NC(=O)c3cccnc3NCc3ccncc3)c2)c1 | 29 nM | – |
| CC(O)c1cccc(NC(=O)c2cccnc2NCc2ccncc2)c1 (configuration not stated) | > 6660 nM | – |
| O=C(Nc1ccc(OC(F)(F)F)cc1)c1cccnc1NCc1ccncc1 | 23 nM | – |
| O=C(Nc1ccc(Oc2ccccc2)cc1)c1cccnc1NCc1ccc2c(c1)OCO2 | 38 nM | – |
| O=C(Nc1ccc(Cl)cc1)c1sccc1NCc1ccncc1 | – | Ki [4]: 120 nM |
| O=C(Nc1ccc(Cl)c(C(F)(F)F)c1)c1cccnc1NCc1ccncc1 | 4 nM | – |
| O=C(Nc1ccc(Cl)cc1)c1cc(Br)cnc1NCc1ccncc1 | 490 nM | – |
| O=C(Nc1ccc(Cl)c(Cl)c1)c1cccnc1NCc1ccncc1 | 17 nM | – |
| O=C(Nc1ccc(C2CCCCC2)cc1)c1cccnc1NCc1ccncc1 | 2 nM | – |
| CCc1cccc(NC(=O)c2cccnc2NCc2ccncc2)c1 | 106 nM | – |
| O=C(Nc1ccccc1Oc1ccccc1)c1cccnc1NCc1ccncc1 | > 20000 nM | – |
| Cc1ccc(C(=O)Nc2ccc(Cl)cc2)c(NCc2ccncc2)n1 | – | Ki [4]: > 10000 nM |
| O=C(Nc1ccc(Cl)cc1)c1ccccc1NCc1ccncc1 | 15 nM | – |
| O=C(Nc1ccc(Cl)cc1)c1cccnc1NCc1ccncc1 | – | IC50 (HUVEC [2]): 8 nM; bioavailability [5]: 45%; Ki [4]: 8 nM; Activity (A-431): Dose-dependent effect; AUC [6]: 20000 ng·h/mL; clearance [7]: 73.3 mL/min/kg; IC50 (HUVEC [3]): > 1000 nM |
| O=C(Nc1ccc(Cl)cc1)C1CCCCC1NCc1ccncc1 (configuration not stated) | > 10000 nM | – |

Continued, in another order:

| Ki [1] | SMILES | further results |
| --- | --- | --- |
| 8 nM | O=C(Nc1cc(C(F)(F)F)cc(C(F)(F)F)c1)c1cccnc1NCc1ccncc1 | – |
| 2 nM | O=C(Nc1cccc(Cl)c1)c1cccnc1NCc1ccncc1 | IC50 (HUVEC [2]): 40 nM; IC50 (HUVEC [3]): > 1000 nM |
| 140 nM | O=C(Nc1ccc(Cl)cc1)c1cncnc1NCc1ccncc1 | – |
| > 6660 nM | CN1CCN(c2ccc(NC(=O)c3cccnc3NCc3ccncc3)cc2)CC1 | – |
| 9 nM | O=C(Nc1ccc(C(F)(F)F)cc1)c1cccnc1NCc1ccncc1 | – |
| > 10000 nM | O=C(Nc1ccc(Cl)cc1)c1ncccc1NCc1ccncc1 | – |
| > 20000 nM | O=C(Nc1ccc(Oc2ccccc2)cc1)c1cccnc1Nc1csc2ccccc12 | – |
